Experimental data as given in the RNAGym collection of RNA variant scans (doi:10.1101/gad.245936.114).
Fewer inactive variants are shown than the library holds.

B1: tRNA (parent)
chain: CUCUCGGUAGCCAAGUUGGUUUAAGGCGCAAGACUUUAAUUUAUCACUACGAAAUCUUGAGAUCGGGCGUUCGACUCGCCCCCGGGAGAUUUUUUCCUCGAGCAA

Variants of: B1
Test: nonsense suppression (GFP-seq) (ratio to wild type); higher = more function; SUP4oc tRNA, yeast GFP reporter sort-seq
Procedure, shortened: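 To measure nonsense suppression, tRNA variants from a library carrying ~3% random mutations were integrated into the yeast genome alongside RFP and a GFP ochre reporter under galactose control. Growth took place in raffinose/galactose medium supplemented with 80 mg/L adenine, followed by sorting into GFP/RFP bins and Illumina sequencing of each bin (phred ≥30). For each variant with ≥100 reads and ≥30 cells, the bin median GFP/RFP values were weighted by its estimated cell share per bin and referenced to the unmutated parent tRNA.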

Variant | nonsense suppression
CUCUCGGUAGCCAAGUUGGUUUAAAGCGCAAUACUUUAAUUUAUCACUACGAAAUCUUGAGAUCGGGCGUGCGACUCGCCCCCGGGAGAUUUUUUCCUCGAGCAA [G25A G32U U71G] | ≤ 0.026
CUCUCGGUAGCCAAGUUGGUUUAAGGCGCAAGGCUUUAAUUUAUCACUACGAAAUCUUGAGAUCGGGCGUUCGACUCGCCCCCGCGAGAUUUUUUCCUCGAGCAA [A33G G85C] | 0.0351
CUCUCGGUAGCCAAGUUGGUUUAAGGCGCAAGACUUUAAUUUAUCACUACGAAAUCUUGAGAUCGGGCGAUCGACUCGCUCCCGGGAGAUUUUUUCCUCGAGCAA [U70A C80U] | ≤ 0.026
CUCGCGGUAGCCAAGUUGGUUUAAGGCGCAAGACUUUAAUUUAUCACUACGAAAUCUUGAGAUCGAGCGUUCGACUCGCCCCCGGGAGAUUUUUUCCUCGAGCAA [U4G G66A] | 0.0774
CCCUCGGUAGCCAAGUUGGUUUAAGGCGCAAGACUUUAAUUUAUCACUACGAAAUCUUGUGAUCGGGCGUUCGACUCGCCCCCGGGAGAUUUUUUCCUCGAGCAA [U2C A60U] | 0.194
CUCUCGGUAGCCAAGUUGGUUUAUGGCGCAGGACUUUAAUUUAUCACUACGAAAUCUUGAGAUCGGGCGUUCGACUCGCCCCCGGGAGAUUUUUUCCUCGAGCAA [A24U A31G] | 0.229
CUCUCGGUAGCCAAGUUGGUUUAAGGCGCAAGAGUUUAAUUUAUCACUACGAAAUCUUGAGAUCGGGCGUGCGACUCGCCCCCGGGAGAUUUUUUCCUCGAGCAA [C34G U71G] | ≤ 0.026
CUCUCGGUAGCCAAGUUGGUUUAAGGCCCAAGACUUUAAUUUAUCACUACGAAAUCUUGAGAUUGGGCGUUCGACUCGCCCCCGGGAGAUUUUUUCCUCGAGCAA [G28C C64U] | 0.0765
CUCUCGGUAGCCAAGUUGGUUUAAGGUGCACGACUUUAAUUUAUCACUACGAAAUCUUGACAUCGGGCGUUCGACUCGCCCCCGGGAGAUUUUUUCCUCGAGCAA [C27U A31C G61C] | ≤ 0.026
CUCUUGGUAGCCAAGUUGGUUUAAGGCGCAAGACUUUAAUUUAUCACUACGAAAGCUUGAGAUCGGGAGUUCGUCUCGCCCCCGGGAGAUUUUUUCCUCGAGCAA [C5U U55G C68A A74U] | ≤ 0.026
CUCUCGGUAGCCAAGUUGGUUUAAGGCGCAAGACUUUAAUUUAUCACUACGAAAUCGUGAGAUCGGGCGUACGACUCGCCCCCGGGAGAUUUUUUCCUCGAGCAA [U57G U71A] | ≤ 0.026
CUCUCGGUAGCCAAGUUGGUUUAAGGAGCCAGACUUUAAUUUAUCACUACGAAAUCUUGGGAUCGGGCGUUCGACUGGCCACCGGGAGAUUUUUUCCUCGAGCAA [C27A A30C A60G C77G C81A] | ≤ 0.026
CUCUCGGUAGCCAAGUUGGUUUAAGGCGCAAGACUUUAAUUUAUCACUACGAAAUCUUGACAUCGGGCGUUCGACUCUCCCCCGGGAGAUUUUUUCCUCGAGCAA [G61C G78U] | 0.13
CUCGCGGUAGCCGAGCUGGUUUAAGGCGCAAGACUUUAAUUUAUCACUACGAAAUCUUGAGAUCGGGCGUUCGACUCGCCCCCGGGAGAUUUUUUCCUCGAGCAA [U4G A13G U16C] | 0.0797
CUCGCGGUAGCCAAGUUGGUUUCAGUCGCAAGACUUUAAUUUAUCACUACGAAAUCUUGAGUUCGGGCCUUCGACUCGCCCCCUGGAGAUUUUUUCCUCGAGCAA [U4G A23C G26U A62U G69C G84U] | 0.116
CUCUCGGUAGCCAACUUGGUUUAAGUCGCAAGACUUUAAUUUAUCACUACGAAAUCCUGAGAUCGGGCGUUCGACUCCCCCCCGGGAGAUUUUUUCCUCGAGCAA [G15C G26U U57C G78C] | ≤ 0.026
CUCUCGGCAGCCAAGUUUGUUAAAGGCGCAAGACGUUAAUUUAUCACUACGAAAUCUUGAGAUCGGGCGUACGACUCGCGCCCGGGAGAUUUUUUCCUCGAGCAA [U8C G18U U22A U35G U71A C80G] | ≤ 0.026
CUCUCGGUCGCCAAGUGGGUUUAAGGCGCAAGACUUUAAUUUAUCACUACGAAAUCUUGAGAUCGGGCGUUCGACUCGCCCCCGGGAGAUUUUUUCCUCGAGCAA [A9C U17G] | 0.595
CUCUCGGUAGCCAAGUUGGUGUAAGGCACAGGACUUUAAUUUAUCACUACGAAAUCUUGAGAUCGGGCGUUCGACUCGCCCCCGGGAGAUUUUUUCCUCGAGCAA [U21G G28A A31G] | 0.266
CUCUCGGUAGCCCAGUUGGUUUAAGGCGUAAGACUUUAAUUUAUCACUACGAAAUCUUGAGAUCGGGCGUUCGACUCGCCCCCGGGAGAUUUUUUCCUCGAGCAA [A13C C29U] | 0.806
CUCUCGGUAGCCAAGUUGGUUUAAGGCGCAAGACUUUAAUUUAUCACUACGAAAUCUUGACAUCGGGCGUUCGAAUCGCCCCCGGGAGAUUUUUUCCUCGAGCAA [G61C C75A] | 1.06
CUCUCGGUAGUCAAGUUGGUUCAAGGCGCAAGACUUUAAUUUAUCACUACGAAAUCUUGAGAUCGGGCGUUCGACUCGCCCCCGGGAGAUUUUUUCCUCGAGCAA [C11U U22C] | 0.0289
CUCUCGGUAGCUAAGUUGGUUUAUGGCGCAAGACUUUAAUUUAUCACUACGAAAUCUUGAGAUCGGGCGUGCGACUCGCCCCCGGGAGAUUUUUUCCUCGAGCAA [C12U A24U U71G] | ≤ 0.026
CACUCGGUAGCCAAGUUGGUUUAAGGCGCAAGACUUUAAUUUAUCACUACGAAACCUUGAGAUCGGGCGUUCGACUCGCCCCCGGGAGAUUUUUUCCUCGAGCAA [U2A U55C] | 0.0451
CUCUCGGUAGCCAAGUUGGUUUAAGGCGCAAGACUUUAAUUUAUCACUACGAAAUCUUGAAACCGGGCGUUCGACUCGCCCCCGGGAGAUUUUUUCCUCGAGCAA [G61A U63C] | 0.728
CUCUCGGUAGCCAAGGAGAUUUAAGGAGCAAGACUUUAAUUUAUCACUACGAAAUCUUGAGAUCGGGCGUUCGACUCGCCCCCGGGAGAUUUUUUCCUCGAGCAA [U16G U17A G19A C27A] | ≤ 0.026
CUCUCGGUAGCCAAGUUGGUUUAAGGCGCAAGAUUUUAAUUUAUCACUACGAAAUCUUGACAUCGGGCGUUCGACUCGCCCCCGGGAGAUUUUUUCCUCGAGCAA [C34U G61C] | 0.0481
